Consider four molecules from ChEMBL document CHEMBL3785069, “Tumour-specific cytotoxicity and structure-activity relationships of novel 1-[3-(2-methoxyethylthio)propionyl]-3,5-bis(benzylidene)-4-piperidones” (Bioorg Med Chem, 2016).

Each structure is given as a SMILES string.

Tested on in the first data set: not listed separately
Kind of data set: Cytotoxicity against human HSC4 cells after 48 hrs by MTT assay. In kind it is functional. The following applies: HSC-4, 48 h. An outline of the steps:
(§1)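 Oral carcinoma (HSC-2, HSC-3, HSC-4) and nonmalignant HGF and HPLF cells incubated with graded compound concentrations at 37 °C for 48 h in DMEM plus 10% heat-inactivated FBS. Viability read by MTT. CC50 from duplicate runs, differing by under 10% at each concentration.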
As to `COCCSCCC(=O)N1C/C(=C\c2ccccc2)C(=O)/C(=C/c2ccccc2)C1`, the CC50 stood at 1220 nM.

Take `COCC[S+]([O-])CCC(=O)N1C/C(=C\c2ccccc2)C(=O)/C(=C/c2ccccc2)C1` (centres undefined): the CC50 was determined as 1020 nM.

Regarding `COCCS(=O)(=O)CCC(=O)N1C/C(=C\c2ccccc2)C(=O)/C(=C/c2ccccc2)C1`, the CC50 is 1300 nM.

The molecule `COCCSCCC(=O)N1C/C(=C\c2ccc(OC)cc2)C(=O)/C(=C/c2ccc(OC)cc2)C1` returned a CC50 of 1630 nM.

Tested on in the next data set: not listed separately
Kind of data set: Cytotoxicity against human HSC3 cells after 48 hrs by MTT assay. In kind it is functional. The following applies: HSC-3, 48 h. An outline of the steps:
as §1
`COCCSCCC(=O)N1C/C(=C\c2ccccc2)C(=O)/C(=C/c2ccccc2)C1` displayed a CC50 of 1470 nM.

Molecule `COCC[S+]([O-])CCC(=O)N1C/C(=C\c2ccccc2)C(=O)/C(=C/c2ccccc2)C1` (centres undefined) returned a CC50 of 2100 nM.

`COCCS(=O)(=O)CCC(=O)N1C/C(=C\c2ccccc2)C(=O)/C(=C/c2ccccc2)C1` came in with a CC50 of 1190 nM.

Regarding `COCCSCCC(=O)N1C/C(=C\c2ccc(OC)cc2)C(=O)/C(=C/c2ccc(OC)cc2)C1`, the CC50 came out at 2270 nM.

A further data set relates to HSC-4. Put plainly: Selectivity index, ratio of average CC50 for human HGF and HPLF cells to CC50 for human HSC4 cells. The following applies: pooled result: one value given for 2 cell lines, strains, targets or settings.
For `COCCSCCC(=O)N1C/C(=C\c2ccccc2)C(=O)/C(=C/c2ccccc2)C1`, the “Selectivity Index” value is given as 7.07.

As to `COCC[S+]([O-])CCC(=O)N1C/C(=C\c2ccccc2)C(=O)/C(=C/c2ccccc2)C1` (centres undefined), the “Selectivity Index” value turned out to be 8.92.

For the molecule `COCCS(=O)(=O)CCC(=O)N1C/C(=C\c2ccccc2)C(=O)/C(=C/c2ccccc2)C1`, the “Selectivity Index” value is reported as 6.93.

As for `COCCSCCC(=O)N1C/C(=C\c2ccc(OC)cc2)C(=O)/C(=C/c2ccc(OC)cc2)C1`, the “Selectivity Index” value is reported as 10.1.

Tested on in the next data set: not listed separately
Kind of data set: Cytotoxicity against human Molt4/C8 cells after 72 hrs by MTT assay. It is filed as functional, cell-based. The following applies: MOLT-4, 72 h. In short, it runs like this: (§2)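 Leukemic cells exposed to a concentration series of each compound in RPMI 1640 medium at 37 °C, 72 h for Molt4/C8 and CEM, 48 h for L1210.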
`COCCSCCC(=O)N1C/C(=C\c2ccccc2)C(=O)/C(=C/c2ccccc2)C1` registered an IC50 of 1340 nM.

As to `COCC[S+]([O-])CCC(=O)N1C/C(=C\c2ccccc2)C(=O)/C(=C/c2ccccc2)C1` (centres undefined), the IC50 stood at 1620 nM.

In turn, `COCCS(=O)(=O)CCC(=O)N1C/C(=C\c2ccccc2)C(=O)/C(=C/c2ccccc2)C1` returned an IC50 of 1660 nM.

Take `COCCSCCC(=O)N1C/C(=C\c2ccc(OC)cc2)C(=O)/C(=C/c2ccc(OC)cc2)C1`: the IC50 worked out at 7080 nM.

For the next data set, the system named is HSC-2. Put plainly: Selectivity index, ratio of average CC50 for human HGF and HPLF cells to CC50 for human HSC2 cells. The following applies: pooled result: one value given for 2 cell lines, strains, targets or settings.
Consider `COCCSCCC(=O)N1C/C(=C\c2ccccc2)C(=O)/C(=C/c2ccccc2)C1`, for which the “Selectivity Index” value turned out to be 6.64.

In the case of `COCC[S+]([O-])CCC(=O)N1C/C(=C\c2ccccc2)C(=O)/C(=C/c2ccccc2)C1` (centres undefined), the “Selectivity Index” value was found to be 15.7.

Take `COCCS(=O)(=O)CCC(=O)N1C/C(=C\c2ccccc2)C(=O)/C(=C/c2ccccc2)C1`: the “Selectivity Index” value is 6.17.

For the molecule `COCCSCCC(=O)N1C/C(=C\c2ccc(OC)cc2)C(=O)/C(=C/c2ccc(OC)cc2)C1`, the “Selectivity Index” value is 8.33.

In a further data set the test system is CCRF-CEM. Kind of data set: Cytotoxicity against human CEM cells after 72 hrs by MTT assay. In kind it is functional, cell-based.
Details: not given
An outline of the steps:
as §2
In turn, `COCCSCCC(=O)N1C/C(=C\c2ccccc2)C(=O)/C(=C/c2ccccc2)C1` yielded an IC50 of 1230 nM.

`COCC[S+]([O-])CCC(=O)N1C/C(=C\c2ccccc2)C(=O)/C(=C/c2ccccc2)C1` (centres undefined) had an IC50 of 1290 nM.

Molecule `COCCS(=O)(=O)CCC(=O)N1C/C(=C\c2ccccc2)C(=O)/C(=C/c2ccccc2)C1` displayed an IC50 of 1140 nM.

As for `COCCSCCC(=O)N1C/C(=C\c2ccc(OC)cc2)C(=O)/C(=C/c2ccc(OC)cc2)C1`, the IC50 was 6310 nM.

Tested on in a further data set: not listed separately
Put plainly: Cytotoxicity against human HPLF cells after 48 hrs by MTT assay. It is filed as cell-based.
Details: not given
An outline of the steps: as §1
`COCCSCCC(=O)N1C/C(=C\c2ccccc2)C(=O)/C(=C/c2ccccc2)C1` registered a CC50 at 48 h of 7580 nM.

In the case of `COCC[S+]([O-])CCC(=O)N1C/C(=C\c2ccccc2)C(=O)/C(=C/c2ccccc2)C1` (centres undefined), half-maximal cytotoxicity (CC50 at 48 h) was put at 9100 nM.

`COCCS(=O)(=O)CCC(=O)N1C/C(=C\c2ccccc2)C(=O)/C(=C/c2ccccc2)C1` yielded a CC50 at 48 h of 8430 nM.

In turn, `COCCSCCC(=O)N1C/C(=C\c2ccc(OC)cc2)C(=O)/C(=C/c2ccc(OC)cc2)C1` showed a CC50 at 48 h of 15500 nM.

Tested on in the next data set: not listed separately
Kind of data set: Cytotoxicity against human HGF cells after 48 hrs by MTT assay. In kind it is cell-based.
Details: not given
In short, it runs like this:
as §1
For the molecule `COCCSCCC(=O)N1C/C(=C\c2ccccc2)C(=O)/C(=C/c2ccccc2)C1`, half-maximal cytotoxicity (CC50 at 48 h) was put at 9670 nM.

Consider `COCC[S+]([O-])CCC(=O)N1C/C(=C\c2ccccc2)C(=O)/C(=C/c2ccccc2)C1` (centres undefined), for which the CC50 at 48 h came out at 9090 nM.

On to `COCCS(=O)(=O)CCC(=O)N1C/C(=C\c2ccccc2)C(=O)/C(=C/c2ccccc2)C1`, for which the CC50 at 48 h is 9590 nM.

In turn, `COCCSCCC(=O)N1C/C(=C\c2ccc(OC)cc2)C(=O)/C(=C/c2ccc(OC)cc2)C1` registered a CC50 at 48 h of 17200 nM.

A further data set relates to HSC-3. Kind of data set: Selectivity index, ratio of average CC50 for human HGF and HPLF cells to CC50 for human HSC3 cells. The following applies: pooled result: one value given for 2 cell lines, strains, targets or settings.
Turning to `COCCSCCC(=O)N1C/C(=C\c2ccccc2)C(=O)/C(=C/c2ccccc2)C1`, the “Selectivity Index” value came to 5.87.

As to `COCC[S+]([O-])CCC(=O)N1C/C(=C\c2ccccc2)C(=O)/C(=C/c2ccccc2)C1` (centres undefined), the “Selectivity Index” value is 4.33.

In the case of `COCCS(=O)(=O)CCC(=O)N1C/C(=C\c2ccccc2)C(=O)/C(=C/c2ccccc2)C1`, the “Selectivity Index” value is recorded as 7.57.

With `COCCSCCC(=O)N1C/C(=C\c2ccc(OC)cc2)C(=O)/C(=C/c2ccc(OC)cc2)C1`, the “Selectivity Index” value is 7.23.

In another data set the test system is L1210. Put plainly: Cytotoxicity against mouse L1210 cells after 48 hrs by MTT assay. It is filed as functional, cell-based. The following applies: L1210, 48 h. An outline of the steps:
as §2
In the case of `COCCSCCC(=O)N1C/C(=C\c2ccccc2)C(=O)/C(=C/c2ccccc2)C1`, the midpoint of inhibition, the IC50, lay at 3000 nM.

The molecule `COCC[S+]([O-])CCC(=O)N1C/C(=C\c2ccccc2)C(=O)/C(=C/c2ccccc2)C1` (centres undefined) gave an IC50 of 4910 nM.

In the case of `COCCS(=O)(=O)CCC(=O)N1C/C(=C\c2ccccc2)C(=O)/C(=C/c2ccccc2)C1`, 2670 nM corresponded to half-maximal inhibition (IC50).

Consider `COCCSCCC(=O)N1C/C(=C\c2ccc(OC)cc2)C(=O)/C(=C/c2ccc(OC)cc2)C1`, for which half-maximal inhibition (IC50) was put at 13200 nM.

Tested on in the next data set: not listed separately
Kind of data set: Cytotoxicity against human HSC2 cells after 48 hrs by MTT assay. In kind it is functional. The following applies: HSC-2, 48 h. An outline of the steps:
as §1
Turning to `COCCSCCC(=O)N1C/C(=C\c2ccccc2)C(=O)/C(=C/c2ccccc2)C1`, it took 1300 nM to reach half-maximal cytotoxicity (CC50).

Molecule `COCC[S+]([O-])CCC(=O)N1C/C(=C\c2ccccc2)C(=O)/C(=C/c2ccccc2)C1` (centres undefined) yielded a CC50 of 580 nM.

In turn, `COCCS(=O)(=O)CCC(=O)N1C/C(=C\c2ccccc2)C(=O)/C(=C/c2ccccc2)C1` showed a CC50 of 1460 nM.

In turn, `COCCSCCC(=O)N1C/C(=C\c2ccc(OC)cc2)C(=O)/C(=C/c2ccc(OC)cc2)C1` returned a CC50 of 1970 nM.
